Results collected from several papers.
Lines come from different studies, so protocols differ.
Target: 5-hydroxytryptamine receptor 3A (HTR3A, Homo sapiens, UniProt P46098)
Tested at: 10 µM
Residues used in one study (P46098 24-478): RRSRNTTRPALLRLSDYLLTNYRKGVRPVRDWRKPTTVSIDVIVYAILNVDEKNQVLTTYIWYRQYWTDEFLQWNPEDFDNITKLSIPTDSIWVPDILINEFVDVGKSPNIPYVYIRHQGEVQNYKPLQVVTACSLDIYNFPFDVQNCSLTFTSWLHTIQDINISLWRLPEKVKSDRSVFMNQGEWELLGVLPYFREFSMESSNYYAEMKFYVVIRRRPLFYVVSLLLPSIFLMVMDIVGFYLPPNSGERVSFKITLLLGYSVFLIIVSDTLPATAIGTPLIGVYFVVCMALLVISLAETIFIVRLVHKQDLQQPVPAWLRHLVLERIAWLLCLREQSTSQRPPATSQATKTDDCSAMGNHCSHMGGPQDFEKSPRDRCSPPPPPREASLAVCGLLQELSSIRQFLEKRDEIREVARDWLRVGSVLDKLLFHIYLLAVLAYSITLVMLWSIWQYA

SMILES | test | quantity | result
Cc1c(N2CCNCC2)nc2ccc(Br)cc2c1C(=O)NC[C@H](CCC(=O)O)c1ccccc1Cl | cell-free assay | inhibition | 86%
CC(C)Cn1cnc2c(N)nc3ccccc3c21 | ligand displacement, radioligand | inhibition | 8%
C[C@H](C(=O)N[C@H]1COc2ccccc2[C@@H]1S(C)(=O)=O)c1ccc(F)cc1 | cell-free assay | inhibition | 6%
Nc1ncc(-c2nc(N3CCOCC3)nc(N3CCOCC3)n2)c(C(F)F)n1 | cell-free assay | remaining signal | 100%
c1ccc(C(NCCNC(c2ccccc2)c2ccccc2)c2ccccc2)cc1 | cell-free assay | inhibition | -16%
COc1ccc(N=Nc2ccc3[nH]cc(CCN(C)C)c3c2)cc1 | ligand displacement, radioligand | inhibition | < 50%
Clc1ccc2c(C3CCN(CCc4c[nH]c5ccccc45)CC3)c[nH]c2c1 | ligand displacement, radioligand | inhibition | 38%
Cn1cncc1[C@@](O)(COc1ccc(C#N)cc1-c1ccc(OC(F)(F)F)cc1)c1ccc(C#N)cc1 | cell-free assay | inhibition | -0.62%
COc1cc2c3c(c1OC)-c1cc4c(cc1CC3N(C)CC2)OCO4 (racemic) | ligand displacement, radioligand | inhibition | 44.6%
CCN(CC)CCCC[C@H](NC(=O)[C@H](CC(C)C)NC(=O)[C@H](C)NC(=O)[C@H](Cc1ccccc1)NC(=O)c1ccc(C(C)(C)C)cc1)C(=O)N[C@@H](CO)C(=O)OC | ligand displacement, radioligand | inhibition | -21%
CC(C)N1CCC[C@H]1CNC(=O)c1cn(C2CCCC2)c(=O)c2c1c1ccccc1n2C | ligand displacement, radioligand | inhibition | -4%
